Source: ChEMBL document CHEMBL1765014, “Non-peptide NK1 receptor ligands based on the 4-phenylpyridine moiety” (Bioorg Med Chem, 2011)
Active and inactive are the calls of the source. No cut-off for these calls is given here.

What was measured:
[1] = biological target: Substance-P receptor (Homo sapiens, UniProt P25103); assay: Displacement of [125I]BH-SP from human recombinant NK1 receptor expressed in CHO cells after 90 mins; type: cell-based
[2] = Antiangiogenic activity in bovine CVEC cell assessed as inhibition of Sar9-SP-sulfone-induced proliferation after 48 hrs by microscopic analysis; type: functional, cell-based; details: Bos taurus
Method in brief: (§1)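 Subconfluent, synchronized bovine CVEC were stimulated with 10 nM Sar9-SP-sulfone, with or without test compound, for 48 h. Fixed and stained cells were counted microscopically as total cell number per well. Results are expressed as % inhibition of agonist-induced proliferation. Data are means ± SEM of three experiments; Student's t test.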

[3] = Antiangiogenic activity in bovine CVEC cell assessed as inhibition of Sar9-SP-sulfone-induced cell migration after 4 hrs by microscopic analysis; type: functional, cell-based; details: Bos taurus
Method in brief: (§2)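 Bovine post-capillary venular endothelial cells (CVEC), cultured as previously described. Cells migrated toward 10 nM Sar9-SP-sulfone with or without test compound in a Neuroprobe microchemotaxis chamber and were evaluated after 4 h. Results are expressed as % inhibition of Sar9-SP-sulfone-induced activity. Data are means ± SEM of three experiments; Student's t test.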

[4] = Antiangiogenic activity in bovine CVEC cell assessed as inhibition of Sar9-SP-sulfone-induced proliferation at 1 uM after 48 hrs by microscopic analysis; type: functional; details: Bos taurus; method in brief: as §1
[5] = Antiangiogenic activity in bovine CVEC cell assessed as inhibition of Sar9-SP-sulfone-induced cell migration at 100 nM after 4 hrs by microscopic analysis; type: functional; details: Bos taurus; method in brief: as §2
[6] = Antiangiogenic activity in bovine CVEC cell assessed as inhibition of Sar9-SP-sulfone-induced proliferation at 100 nM after 48 hrs by microscopic analysis; type: functional; details: Bos taurus; method in brief: as §1
[7] = Antiangiogenic activity in bovine CVEC cell assessed as inhibition of Sar9-SP-sulfone-induced cell migration at 1 uM after 4 hrs by microscopic analysis; type: functional; details: Bos taurus; method in brief: as §2
[8] = test system: CVEC; assay: Antiangiogenic activity in bovine CVEC cell assessed as cell proliferation at 100 nM to 1 uM after 48 hrs by microscopic analysis; type: functional, cell-based; details: Bos taurus; method in brief: as §1
[9] = test system: CVEC; assay: Antiangiogenic activity in bovine CVEC cell assessed as cell migration at 100 nM to 1 uM after 4 hrs by microscopic analysis; type: functional, cell-based; details: Bos taurus; method in brief: as §2

Sequence of Substance-P receptor (P25103 whole entry): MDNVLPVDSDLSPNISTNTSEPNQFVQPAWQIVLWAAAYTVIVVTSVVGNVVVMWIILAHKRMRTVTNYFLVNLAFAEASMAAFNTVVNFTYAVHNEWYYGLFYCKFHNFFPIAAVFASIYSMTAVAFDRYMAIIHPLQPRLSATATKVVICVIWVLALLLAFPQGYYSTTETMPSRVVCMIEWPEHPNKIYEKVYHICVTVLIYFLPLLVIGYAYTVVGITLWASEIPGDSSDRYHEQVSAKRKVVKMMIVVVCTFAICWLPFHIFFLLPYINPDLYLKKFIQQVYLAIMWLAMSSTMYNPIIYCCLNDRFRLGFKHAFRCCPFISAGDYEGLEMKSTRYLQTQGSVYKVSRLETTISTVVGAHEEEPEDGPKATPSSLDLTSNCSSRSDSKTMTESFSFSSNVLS

Structure (SMILES) | IC50 [1] [nM] | further results
CN(Cc1cc(C(F)(F)F)cc(C(F)(F)F)c1)C(=O)c1c(-c2ccccc2)ccnc1CCl | 52 | –
COc1ccccc1CNC(=O)c1c(-c2ccccc2)ccnc1C | – | IC50 [2]: > 1000 nM; IC50 [3]: > 1000 nM; inhibition at 1 µM [4]: 11%; inhibition at 0.1 µM [5]: 0%; inhibition at 0.1 µM [6]: 0%; inhibition at 1 µM [7]: 9%
Cc1c(C(=O)N(C)Cc2cc(C(F)(F)F)cc(C(F)(F)F)c2)c(-c2ccccc2)cc2nncn12 | 53 | –
Cc1nccc(-c2ccccc2)c1C(=O)NCc1cc(C(F)(F)F)cc(C(F)(F)F)c1 | 653 | –
O=C(NCc1cc(C(F)(F)F)cc(C(F)(F)F)c1)c1cnc2ccccc2c1-c1ccccc1 | 208 | –
Cc1nc(N2CCN(C)CC2)cc(-c2ccccc2)c1C(=O)N(C)Cc1cc(C(F)(F)F)cc(C(F)(F)F)c1 | 4.8 | Activity [8]: inactive; Activity [9]: inactive; inhibition at 1 µM [4]: 79.7%; inhibition at 0.1 µM [5]: 100%; inhibition at 0.1 µM [6]: 7.6%; inhibition at 1 µM [7]: 99%
Cc1c(C(=O)NCc2cc(C(F)(F)F)cc(C(F)(F)F)c2)c(-c2ccccc2)cc2nncn12 | 698 | –
Cc1nc2ccccc2c(-c2ccccc2)c1C(=O)NCc1cc(C(F)(F)F)cc(C(F)(F)F)c1 | 257 | –
Cc1c(C(=O)NCc2cc(C(F)(F)F)cc(C(F)(F)F)c2)c(-c2ccccc2)cc2nnnn12 | 279 | –
O=C(NCc1cc(C(F)(F)F)cc(C(F)(F)F)c1)c1c(-c2ccccc2)ccnc1CCl | 235 | –
Cc1cc(-c2ccccc2)c(C(=O)NCc2cc(C(F)(F)F)cc(C(F)(F)F)c2)c(C)n1 | 434 | –
Cc1nc(Cl)cc(-c2ccccc2)c1C(=O)NCc1cc(C(F)(F)F)cc(C(F)(F)F)c1 | 270 | –
Cc1c(C(=O)NCc2cc(C(F)(F)F)cc(C(F)(F)F)c2)c(-c2ccccc2)cc[n+]1[O-] | 342 | –
Cc1c(C(=O)N(C)Cc2cc(C(F)(F)F)cc(C(F)(F)F)c2)c(-c2ccccc2)cc2nnnn12 | 57 | –
Cc1nc(N2CCN(C)CC2)cc(-c2ccccc2)c1C(=O)NCc1cc(C(F)(F)F)cc(C(F)(F)F)c1 | 53 | Activity [8]: inactive; Activity [9]: inactive; inhibition at 1 µM [4]: 76.3%; inhibition at 0.1 µM [5]: 100%; inhibition at 0.1 µM [6]: 33.5%; inhibition at 1 µM [7]: 100%
Cc1cc(-c2ccccc2)c(C(=O)N(C)Cc2cc(C(F)(F)F)cc(C(F)(F)F)c2)c(C)n1 | 41 | –
Cc1nc2ccccc2c(-c2ccccc2)c1C(=O)N(C)Cc1cc(C(F)(F)F)cc(C(F)(F)F)c1 | 19 | –
CN(Cc1cc(C(F)(F)F)cc(C(F)(F)F)c1)C(=O)c1c(CO)nc2ccccc2c1-c1ccccc1 | 42 | –
Cc1nccc(-c2ccccc2)c1C(=O)N(C)Cc1cc(C(F)(F)F)cc(C(F)(F)F)c1 | 98 | –
Cc1c(C(=O)N(C)Cc2cc(C(F)(F)F)cc(C(F)(F)F)c2)c(-c2ccccc2)cc[n+]1[O-] | 32 | –
O=C(NCc1cc(C(F)(F)F)cc(C(F)(F)F)c1)c1c(CO)nc2ccccc2c1-c1ccccc1 | 227 | –
Cc1nc(Cl)cc(-c2ccccc2)c1C(=O)N(C)Cc1cc(C(F)(F)F)cc(C(F)(F)F)c1 | 91 | –
CN(Cc1cc(C(F)(F)F)cc(C(F)(F)F)c1)C(=O)c1cnc2ccccc2c1-c1ccccc1 | 92 | –
